Like-named read-outs stand apart in the source and are kept apart here.

Data set [1] can be described thus: MTT cytotoxicity assay in HUVECs, in the dark. The data set is classed as cell-based, human. Particulars: human, HUVECs (human umbilical vein endothelial cells). On the technique in general: Tetrazolium dyes change colour on reduction, which living cells bring about.
The nature of data set [2]: MTT cytotoxicity assay in A549 cells, in the dark. Type of data set: cell-based. Particulars: human.
In a further data set the test system is HUVECs. Briefly: MTT cytotoxicity assay in HUVECs, in the dark. Type of data set: cell-based, human. Particulars: HUVECs, non-illuminated.
Data set [3] is classed as cell-based. Particulars: human, HUVECs (human umbilical vein endothelial cells).
The test system of a further data set is A549 cells. The data set can be described thus: Mitochondrial bioenergetics. Type of data set: cell-based, human. An outline of the steps:
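Seeded 20,000 cells/well 24 h before, then 4 h with vehicle (0.4% DMSO) or test compound (0.1, 1.0, 10 μM). One plate blue-LED illuminated 1 h at 37 °C, the other kept dark. XF base medium with 1 mM pyruvate, 2 mM glutamine, 25 mM glucose, pH 7.4; 30 min at 37 °C, no CO2. OCR over 80 min after oligomycin, FCCP, then rotenone/antimycin A (each 1.0 μM). Three experiments × 8 replicates; mean ±SEM; one-way ANOVA, Tukey.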

The format of data set [4] is cell-based. Particulars: human, A549 cells.
Another data set relates to mitochondria. Particulars: cited from earlier work.
Where [5] appears, read: 10 μM, after 1 h of illumination to induce CO release.

With `O=C(NCCCCCCCC[P+](c1ccccc1)(c1ccccc1)c1ccccc1)c1ccc(C(=O)Oc2cc3ccccc3cc2C(=O)O)cc1` [Compound 5, (8-(4-(((3-carboxynaphthalen-2-yl)oxy)carbonyl)benzamido)octyl)triphenylphosphonium bromide], the IC50 in data set [1] was 90 ± 7.5 µM; in data set [2], 69.1 ± 11 µM.

As to `O=C(NCCCCCCCC[P+](c1ccccc1)(c1ccccc1)c1ccccc1)c1ccc(-c2oc3cc4ccccc4cc3c(=O)c2O)cc1` [Compound 3, (8-(4-(3-hydroxy-4-oxo-4H-benzo[g]chromen-2-yl)benzamido)octyl)triphenylphosphonium bromide], the IC50 in data set [1] is 8.4 ± 3.6 µM; in data set [2], 8.48 ± 4 µM.

For the compound `O=C(NCC[P+](c1ccccc1)(c1ccccc1)c1ccccc1)c1ccc(C(=O)Oc2cc3ccccc3cc2C(=O)O)cc1.[Br-]` [Compound 4, (2-(4-(((3-carboxynaphthalen-2-yl)oxy)carbonyl)benzamido)ethyl)triphenylphosphonium bromide], the “cytotoxicity (MTT), result in words” value in the data set with HUVECs is reported as “no cytotoxicity”. Besides, the IC50 in data set [2] and in data set [3] was more than 100 µM in each case.

Take `O=C(O)CC[P+](c1ccccc1)(c1ccccc1)c1ccccc1.[Br-]` [TPPBr, 2-carboxyethyl-triphenylphosphonium bromide, reference compound]: the “changes in the mitochondrial bioenergetics profile” value in the data set on A549 cells (0.1–10 μM, illuminated or non-illuminated cells) is recorded as “no significant changes”. Further, the IC50 in data set [1], in data set [2] and in data set [3] was more than 100 µM in each case.

As for `O=C(NCC[P+](c1ccccc1)(c1ccccc1)c1ccccc1)c1ccc(-c2oc3cc4ccccc4cc3c(=O)c2O)cc1.[Br-]` [Compound 2, (2-(4-(3-hydroxy-4-oxo-4H-benzo[g]chromen-2-yl)benzamido)ethyl)triphenylphosphonium bromide], in the data set with A549 cells (setting [5]), the “ATP production (OCR)” value is recorded as “decreased”, the “basal respiration (OCR)” value is “decreased”, the “maximal respiration (OCR)” value is “decreased” and the “reserve capacity (OCR)” value is reported as “decreased”. The “concentration needed to produce significant changes in bioenergetics parameters” value with A549 cells (light-triggered CO release) amounted to 10 µM. Besides, in data set [1], the IC50 was 1.51 ± 1.4 µM. In data set [2], this compound returned an IC50 of 14.1 ± 2.7 µM. In data set [4], this compound registered an IC50 of 4.6 ± 3.6 µM. In data set [3], this compound gave an IC50 of 3.78 ± 1.5 µM.

With `O=c1cc(-c2ccccc2)oc2cc(O)c(O)c(O)c12` [baicalein], the “effect on mitochondrial bioenergetics” value with mitochondria was “decreases ATP-production via uncoupling of mitochondrial membranes”.

For the compound `O=c1c(O)c(-c2ccc(O)c(O)c2)oc2cc(O)cc(O)c12` [quercetin], the “effect on mitochondrial bioenergetics” value in the data set with mitochondria is “increases basal respiration, maximal respiration, ATP-linked respiration and the reserve capacity of mitochondria”.

Broadly, the IC50 is the point on the concentration scale where inhibition reaches its midpoint. Low values mean inhibition by little substance, high ones a need for much substance.
